Converted amounts (≈) assume the structure as drawn.
Columns and labels:
[1] = test system: HeLa; test: Cytotoxicity against human HeLa cells assessed as cell viability at 5 uM after 72 hrs by MTT assay relative to control; assay type: functional; conditions: read-out: Activity
Procedure, shortened: (§1)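 Cells grown in DMEM with 10% heat-inactivated FCS and penicillin/streptomycin at 37 °C, 5% CO2, and used in log phase. Seeded in 96-well plates and exposed to compounds at 5 μM and 1.5 μM for 72 h. MTT added, formazan dissolved in DMSO, OD read at 570 nm, and survival rate calculated. Average of at least three independent experiments.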

[2] = test system: U-87 MG; test: Cytotoxicity against human U87 cells assessed as cell viability at 1.5 uM after 72 hrs by MTT assay relative to control; assay type: functional, U-87MG ATCC; conditions: read-out: Activity; procedure, shortened: as §1
[3] = test system: MKN-45; test: Cytotoxicity against human MKN45 cells assessed as cell viability at 5 uM after 72 hrs by MTT assay relative to control; assay type: functional; conditions: MKN-45, 72 h, read-out: Activity; procedure, shortened: as §1
[4] = test system: MKN-45; test: Cytotoxicity against human MKN45 cells assessed as cell viability at 1.5 uM after 72 hrs by MTT assay relative to control; assay type: functional; conditions: MKN-45, 72 h, read-out: Activity; procedure, shortened: as §1
[5] = Cytotoxicity against human KBV cells assessed as cell viability at 5 uM after 72 hrs by MTT assay relative to control; assay type: functional; conditions: read-out: Activity; procedure, shortened: as §1
[6] = Cytotoxicity against human KBV cells assessed as cell viability at 1.5 uM after 72 hrs by MTT assay relative to control; assay type: functional; conditions: read-out: Activity; procedure, shortened: as §1
[7] = test system: HeLa; test: Cytotoxicity against human HeLa cells assessed as cell viability at 1.5 uM after 72 hrs by MTT assay relative to control; assay type: functional; conditions: read-out: Activity; procedure, shortened: as §1
[8] = test system: U-87 MG; test: Cytotoxicity against human U87 cells assessed as cell viability at 5 uM after 72 hrs by MTT assay relative to control; assay type: functional, U-87MG ATCC; conditions: read-out: Activity; procedure, shortened: as §1
[9] = Cytotoxicity against HEK293 cells assessed as reduction in cell viability after 72 hrs by MTT assay; assay type: cell-based; conditions: human
[10] = test system: Staphylococcus aureus; test: Antibacterial activity against Staphylococcus aureus; assay type: functional

SMILES | viability at 5 µM [1] [%] | viability at 1.5 µM [2] [%] | viability at 5 µM [3] [%] | viability at 1.5 µM [4] [%] | viability at 5 µM [5] [%] | viability at 1.5 µM [6] [%] | viability at 1.5 µM [7] [%] | viability at 5 µM [8] [%] | CC50 at 72 h [9] [µg/mL] | MIC [10] [µg/mL]
CC(=O)O[C@H]1C[C@@]2(C)[C@@H](C[C@@H](O)[C@H]3[C@@]4(C)CC[C@@H](OC(=O)CCCCCCCN)[C@@H](C)[C@@H]4CC[C@@]32C)/C1=C(\CCC=C(C)C)C(=O)OCc1ccccc1 | 19 | 116 | 4 | 16 | 11 | 83 | 99 | 10 |  | 
CC(=O)O[C@H]1C[C@@]2(C)[C@@H](C[C@@H](O)[C@H]3[C@@]4(C)CC[C@@H](OC(=O)c5ccccc5C(=O)N5CCOCC5)[C@@H](C)[C@@H]4CC[C@@]32C)/C1=C(\CCC=C(C)C)C(=O)OCc1ccccc1 | 60 | 86 | 92 | 104 | 66 | 81 | 76 | 77 |  | 
CC(=O)O[C@H]1C[C@@]2(C)[C@@H](C[C@@H](O)[C@H]3[C@@]4(C)CC[C@@H](OC(=O)CCC(=O)O)[C@@H](C)[C@@H]4CC[C@@]32C)/C1=C(\CCC=C(C)C)C(=O)OCc1ccccc1 | 69 | 86 | 76 | 74 | 66 | 72 | 83 | 84 |  | 
CC(=O)O[C@H]1C[C@@]2(C)[C@@H](C[C@@H](O)[C@H]3[C@@]4(C)CC[C@@H](OC(=O)CCCCCCCCCCN)[C@@H](C)[C@@H]4CC[C@@]32C)/C1=C(\CCC=C(C)C)C(=O)OCc1ccccc1 | 19 | 49 | 5 | 96 | 9 | 93 | 100 | 10 |  | 
CC(=O)O[C@H]1C[C@@]2(C)[C@@H](C[C@@H](O)[C@H]3[C@@]4(C)CC[C@@H](OC(=O)CCCN)[C@@H](C)[C@@H]4CC[C@@]32C)/C1=C(\CCC=C(C)C)C(=O)OCc1ccccc1 | 23 | 10 | 6 | 90 | 13 | 98 | 101 | 9 |  | 
CC(=O)O[C@H]1C[C@@]2(C)[C@@H](C[C@@H](O)[C@H]3[C@@]4(C)CC[C@@H](OC(=O)c5ccccc5C(=O)O)[C@@H](C)[C@@H]4CC[C@@]32C)/C1=C(\CCC=C(C)C)C(=O)OCc1ccccc1 | 68 | 81 | 76 | 78 | 81 | 78 | 89 | 85 | 20.6 (≈ 27.3 µM) | 32 (≈ 42.4 µM)
CC(=O)O[C@H]1C[C@@]2(C)[C@@H](C[C@@H](O)[C@H]3[C@@]4(C)CC[C@@H](OC(=O)C(N)CC(C)C)[C@@H](C)[C@@H]4CC[C@@]32C)/C1=C(\CCC=C(C)C)C(=O)OCc1ccccc1 (some centres undefined) | 22 | 106 | 92 | 95 | 83 | 96 | 99 | 111 |  | 
CC(=O)O[C@H]1C[C@@]2(C)[C@@H](C[C@@H](O)[C@H]3[C@@]4(C)CC[C@@H](OC(=O)c5ccccc5C(=O)n5cccn5)[C@@H](C)[C@@H]4CC[C@@]32C)/C1=C(\CCC=C(C)C)C(=O)OCc1ccccc1 | 82 | 90 | 96 | 101 | 79 | 85 | 90 | 87 |  | 
CC(=O)O[C@H]1C[C@@]2(C)[C@@H](C[C@@H](O)[C@H]3[C@@]4(C)CC[C@@H](OC(=O)CCC(=O)n5cccn5)[C@@H](C)[C@@H]4CC[C@@]32C)/C1=C(\CCC=C(C)C)C(=O)OCc1ccccc1 | 71 | 87 | 83 | 88 | 80 | 77 | 75 | 83 |  | 
